The source made the active and inactive calls. No cut-off for these calls is given here.
Legend:
PC-12 [1] = test: Effect on cell morphology in rat PC12 cells at 1 to 30 uM incubated for 4 days in absence of NGF; format: functional, cell-based
Procedure, shortened: (§1)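 PC12 cells seeded at 8 × 10^3 cells/cm2 in DMEM + 10% HS, 5% FBS, penicillin/streptomycin, 37 °C, 5% CO2, 24 h. Medium then switched to DMEM + 2% HS, 1% FBS and test samples added without NGF. After 4 days, cells fixed in 4% paraformaldehyde−PBS, stained with methylene blue, and morphology examined by phase-contrast microscopy. Triplicate wells.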

PC-12 [2] = test: Potentiation of NGF-induced neurite outgrowth-promotion in rat PC12 cells assessed as increase in neurite length at 30 uM incubated for 4 days in presence of 0.5 ng/mL NGF (reference value: 21.1 micrometer); format: functional
PC-12 [3] = test: Potentiation of NGF-induced neurite outgrowth-promotion in rat PC12 cells assessed as increase in neurite length at 10 uM incubated for 4 days in presence of 0.5 ng/mL NGF (reference value: 21.1 micrometer); format: functional
PC-12 [4] = test: Potentiation of NGF-induced neurite outgrowth-promotion in rat PC12 cells assessed as increase in neurite length at 1 to 30 uM incubated for 4 days in presence of 0.5 ng/mL NGF (reference value: 21.1 micrometer); format: functional, cell-based
PC-12 [5] = test: Potentiation of NGF-induced neurite outgrowth-promotion in rat PC12 cells at 1 to 30 uM incubated for 4 days in presence of 0.5 ng/mL NGF; format: functional, cell-based
PC-12 [6] = test: Potentiation of NGF-induced neurite outgrowth-promotion in rat PC12 cells assessed as increase in neurite length at 1 uM incubated for 4 days in presence of 0.5 ng/mL NGF (reference value: 21.1 micrometer); format: functional
PC-12 [7] = test: Toxicity in NGF-stimulated rat PC12 cells at > 30 uM incubated for 4 days in presence of 0.5 ng/mL NGF; format: cell-based; settings: pc-12, 96 h
Procedure, shortened: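 PC12 cells grown 24 h in DMEM + 10% HS/5% FBS, then exposed for 4 days to test samples with 0.5 ng/mL NGF in DMEM + 2% HS/1% FBS. After fixing in 4% paraformaldehyde−PBS and methylene blue staining, cells were examined under phase-contrast microscopy.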

PC-12 [8] = test: Effect on cell morphology in rat PC12 cells at 1 to 10 uM incubated for 4 days in absence of NGF; format: functional, cell-based; procedure, shortened: as §1
PC-12 [9] = test: Potentiation of NGF-induced neurite outgrowth-promotion in rat PC12 cells at 1 uM incubated for 4 days in presence of 0.5 ng/mL NGF; format: functional, cell-based
PC-12 [10] = test: Potentiation of NGF-induced neurite outgrowth-promotion in rat PC12 cells at 10 uM incubated for 4 days in presence of 0.5 ng/mL NGF; format: functional, cell-based

Row | Structure (SMILES) | Activity (PC-12 [1]) | Activity (PC-12 [2]) | Activity (PC-12 [3]) | Activity (PC-12 [4]) | Activity (PC-12 [5]) | Activity (PC-12 [6]) | Activity (PC-12 [7]) | Activity (PC-12 [8]) | Activity (PC-12 [9]) | Activity (PC-12 [10])
1 | CC1(C)CC[C@]2(CC[C@]3(C)C(=CC[C@@H]4[C@@]5(C)C[C@@H](O)[C@H](OC(=O)/C=C\c6ccc(O)cc6)[C@@](C)(CO)[C@@H]5CC[C@]43C)[C@H]2O)C1 (relative stereo) | inactive | 41.9 um | 33.5 um | Dose-dependent effect | Dose-dependent effect | 27.6 um | – | – | – | –
2 | COc1cc(/C=C/C(=O)O[C@H]2[C@H](O)C[C@@]3(C)[C@@H](CC[C@]4(C)[C@@H]3CC=C3[C@@H](O)[C@@]5(CCC(C)(C)C5)CC[C@]34C)[C@]2(C)CO)ccc1O (relative stereo) | inactive | 55.1 um | 42 um | Dose-dependent effect | Dose-dependent effect | 32.1 um | – | – | – | –
3 | CC1(C)CC[C@]2(CC[C@]3(C)C(=CC[C@@H]4[C@@]5(C)C[C@@H](O)[C@H](OC(=O)/C=C/c6ccc(O)cc6)[C@@](C)(CO)[C@@H]5CC[C@]43C)[C@H]2O)C1 (relative stereo) | inactive | 41.9 um | 33.5 um | Dose-dependent effect | Dose-dependent effect | 27.6 um | – | – | – | –
4 | CC1(C)CC[C@]2(CC[C@]3(C)C(=CC[C@@H]4[C@@]5(C)C[C@@H](O)[C@H](O)[C@@](C)(CO)[C@@H]5CC[C@]43C)[C@H]2O)C1 | – | – | 33.1 um | Dose-dependent effect | – | 22.9 um | Toxic | inactive | Active | Active
5 | COc1cc(/C=C\C(=O)O[C@H]2[C@H](O)C[C@@]3(C)[C@@H](CC[C@]4(C)[C@@H]3CC=C3[C@@H](O)[C@@]5(CCC(C)(C)C5)CC[C@]34C)[C@]2(C)CO)ccc1O (relative stereo) | inactive | 55.1 um | 42 um | Dose-dependent effect | Dose-dependent effect | 32.1 um | – | – | – | –

— ChEMBL document CHEMBL2086243, “Spirocyclic nortriterpenoids with NGF-potentiating activity from the fruits of Leonurus heterophyllus” (J Nat Prod, 2012)
